{
  "source": "paper PMC5784828",
  "about": "(Biochemical and biophysical research communications, 2018)",
  "test_system": "MDA-MB-231 cells",
  "test": "Scratch cell migration assay",
  "format": "cell-based",
  "settings": "1 μM, MDA-MB-231, 18 hr",
  "outline": "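MDA-MB-231 cells were grown at 37°C, 5% CO2, in high-glucose DMEM with 10% FBS, L-glutamine, penicillin/streptomycin and 15 mM HEPES. A scratch was made in a confluent monolayer, then test compound or 1% DMSO (solvent control) was added in normal growth medium. The same scratch area was photographed at 0 and 18–24 hr. Duplicate or single wells; four independent experiments; images representative.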",
  "data": [
    {"molecule": "CN(C)Cc1cccc(N/C(=C2\\C(=O)Nc3cc(C(N)=O)ccc32)c2ccccc2)c1", "note": "[BIX02188]", "values": [
      {"measurement": "Effect on scratch healing (cell migration)", "result": "showed inhibition of scratch healing"}
    ]}
  ]
}
